# In PubChem BioAssay:
# Activity calls are given as the source filed them.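 The calls were made as follows, unless noted: active = viability at or below 10% of carrier control in both of two separate runs; inconclusive = viability at or below 10% in only one of the two runs; inactive = the rest.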
# Experiments:
# [1] = reducers of endogenous Her2 protein level, primary screen, SKBR3 breast tumor cells, AlphaScreen, ATP viability (AID 461;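 active = Her2 level under about 52% in both replicate screens, with viability over 70% of control, limit read from the data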;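 as to Her2 level: lower value means less Her2 protein in the cells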;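 as to viability: percent of carrier control wells set as 100% viability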); conditions: 18-24 h, measured here: SKBR3 viability, ATP luminescence, at 10 µM
# [2] = molecular target: Receptor tyrosine-protein kinase erbB-2 (Homo sapiens) (UniProt P04626); assay: as above; conditions: 18-24 h, at 10 µM, stronger effect = lower value
# Receptor tyrosine-protein kinase erbB-2 (Homo sapiens), sequence (P04626 whole entry, looked up): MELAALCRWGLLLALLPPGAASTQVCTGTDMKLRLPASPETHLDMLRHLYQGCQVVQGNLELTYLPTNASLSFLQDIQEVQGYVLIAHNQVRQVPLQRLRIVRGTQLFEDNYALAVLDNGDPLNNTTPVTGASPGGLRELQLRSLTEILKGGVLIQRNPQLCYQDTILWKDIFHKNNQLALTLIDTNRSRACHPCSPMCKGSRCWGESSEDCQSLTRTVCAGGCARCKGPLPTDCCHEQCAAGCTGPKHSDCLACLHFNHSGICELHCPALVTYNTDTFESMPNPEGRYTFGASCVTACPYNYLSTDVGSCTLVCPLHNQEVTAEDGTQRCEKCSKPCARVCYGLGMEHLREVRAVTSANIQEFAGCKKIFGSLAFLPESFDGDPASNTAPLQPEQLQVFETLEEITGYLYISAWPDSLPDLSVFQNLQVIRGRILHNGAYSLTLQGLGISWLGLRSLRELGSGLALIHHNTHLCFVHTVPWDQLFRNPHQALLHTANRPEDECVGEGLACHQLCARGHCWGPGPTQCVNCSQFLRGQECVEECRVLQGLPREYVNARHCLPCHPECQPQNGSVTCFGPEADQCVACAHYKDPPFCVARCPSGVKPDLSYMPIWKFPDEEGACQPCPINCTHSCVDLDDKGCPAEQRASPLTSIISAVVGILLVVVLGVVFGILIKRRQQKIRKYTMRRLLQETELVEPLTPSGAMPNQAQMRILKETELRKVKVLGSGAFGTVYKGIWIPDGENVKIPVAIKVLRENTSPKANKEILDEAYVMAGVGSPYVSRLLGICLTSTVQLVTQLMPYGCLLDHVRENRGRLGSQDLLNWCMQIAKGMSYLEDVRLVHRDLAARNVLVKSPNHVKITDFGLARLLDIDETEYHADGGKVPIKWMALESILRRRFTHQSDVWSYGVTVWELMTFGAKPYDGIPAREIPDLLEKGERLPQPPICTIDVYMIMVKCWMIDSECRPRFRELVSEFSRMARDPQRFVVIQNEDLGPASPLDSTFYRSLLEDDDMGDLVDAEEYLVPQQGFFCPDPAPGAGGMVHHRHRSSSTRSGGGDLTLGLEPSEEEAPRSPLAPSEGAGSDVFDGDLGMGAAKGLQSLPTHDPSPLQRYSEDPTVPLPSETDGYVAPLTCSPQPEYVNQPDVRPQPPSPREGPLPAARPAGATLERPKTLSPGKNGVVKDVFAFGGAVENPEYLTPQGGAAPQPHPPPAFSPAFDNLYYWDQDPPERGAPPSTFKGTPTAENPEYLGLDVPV
# [3] = SK-BR-3 cell growth inhibitors, pilot screen, 24 h, human (AID 572); conditions: SK-BR-3 viability, CellTiter-Glo luminescence, at 10 µM, stronger effect = lower value;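 also: compound exposure lasted between 18 and 24 h rather than exactly 24 h; 100% = carrier-treated control wells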
# [4] = HUVEC growth inhibition – cell-based, human, primary screen (AID 575;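 active = viability at or below 30% in both replicate assays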;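 also: 100% = median of untreated cell wells with 0.1% DMSO on each plate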); conditions: HUVEC proliferation, CellTiter-Glo luminescence, 72 h; at 10 µM; stronger effect = lower value
# Summary of the method: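 Test system: HUVEC primary cells. Quantity: 1250 endothelial cells in each well. Dosing: single-point 10 µM, DMSO 0.1% final. Incubation: 72 h treatment at 37 °C. Measured by: CTG luminescence. Control set: DMSO cell controls and MePR drug controls. Plate: collagen-coated 384-well format.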
# [5] = growth inhibitors of H69AR lung tumor, primary screen, human, duplicate replicates (AID 580;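 active = viability at or under a set limit in both replicates, limit being median viability minus 3 SD, cut at about 48% in these data, passing the limit was not always enough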;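 also: 100% = mean luminescence of untreated wells and 0% = no signal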); conditions: H69AR lung tumor cells viability, ATP luminescence, 72 h; at 10 µM; stronger effect = lower value
# [6] = reversal of MRP1-mediated doxorubicin resistance, pilot screen, H69AR cells, doxorubicin co-treatment (AID 601;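 active = viability loss from added drug above about 55%, and viability with drug at most 40%, in both replicates, limit read from the data, passing the limit was not always enough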); conditions: CellTiter-Glo, 72 h, at 10 µM; for differential viability (reversal): stronger effect = higher value
# [7] = 384-well plate pilot, post-Golgi transport modulator project, inhibition of yeast transport mutant growth (AID 636; in the data active = inhibition above about 31%); conditions: absorbance 615 nm, about 18 h, stronger effect = higher value
# [8] = growth suppression of yeast trafficking mutant, preliminary HTS, modulators of trafficking downstream of Golgi apparatus project, 1536-format plate, OD 615 nm (AID 637; in the data active = inhibition above about 30%); conditions: yeast transport mutant growth, absorbance 615 nm, 18 h; stronger effect = higher value
# [9] = H69AR cells + 2 uM doxorubicin, measured here: viability with 2 uM doxorubicin, stronger effect = lower value
# [10] = H69AR cells, compound alone cytotoxicity
SMILES,viability [1] [%],Her2 level [2],viability [3],viability [4],viability [5],differential viability (reversal) ([6]; H69AR cells + 2 uM doxorubicin),"viability [6, 9] [%]","viability [6, 10] [%]",inhibition [7],inhibition [8]
O=C(Nc1ccc2c(c1)OCCO2)C1CCCN(S(=O)(=O)c2cnc[nH]2)C1 (stereo not given),82.5,111% (inactive),82.5% (inactive),100% (inactive),94.7% (inactive),8.45% (inactive),86.2,94.7,-3.2% (inactive),-3.93% (inactive)
O=c1c2ccccc2nnn1CSc1nnc2sc3ccccc3n12,95,64% (inactive),95% (inactive),92.8% (inactive),77.5% (inactive),9.79% (inactive),67.7,77.5,-9.04% (inactive),-1.43% (inactive)
CCN1CCN(S(=O)(=O)c2ccc(S(=O)(=O)N(CC)Cc3ccccc3)cc2)CC1,98,94% (inactive),98% (inactive),82.1% (inactive),91.9% (inactive),-7.05% (inactive),99,91.9,-4.27% (inactive),-1.13% (inactive)
CS(=O)(=O)C1=C(O)C(=O)N(c2ccccc2)C1c1ccccc1 (stereo not given),109,106% (inactive),109% (inactive),104% (inactive),105% (inactive),10.3% (inactive),94.4,105,-4.73% (inactive),0.33% (inactive)
CS(=O)(=O)Nc1ccc(C(=O)NCCc2ccccc2)cc1,96.5,94.5% (inactive),96.5% (inactive),102% (inactive),98.3% (inactive),12.9% (inactive),85.4,98.3,-3.47% (inactive),-3.55% (inactive)
CN(C1CCS(=O)(=O)C1)S(=O)(=O)c1cccc2nsnc12 (stereo not given),104,100% (inactive),104% (inactive),107% (inactive),107% (inactive),6.67% (inactive),100,107,-6.58% (inactive),-2.7% (inactive)
CCOC(=O)c1ccc(N2C(=O)CC(N(C)CCc3ccc(OC)c(OC)c3)C2=O)cc1 (stereo not given),102,123% (inactive),102% (inactive),101% (inactive),96.8% (inactive),12.1% (inactive),84.7,96.8,-2.73% (inactive),-8.83% (inactive)
COc1cccc(OCC(O)CN2CCN(CCO)CC2)c1 (stereo not given),92.5,96% (inactive),92.5% (inactive),101% (inactive),93.2% (inactive),1.65% (inactive),91.6,93.2,1.18% (inactive),6.39% (inactive)
Cc1c(=O)n(OCc2ccccn2)c2ccccc2[n+]1[O-],84,76% (inactive),84% (inactive),105% (inactive),94.2% (inactive),8.18% (inactive),86,94.2,-5.92% (inactive),-1.27% (inactive)
CCn1c(C(=O)N2CCC(C(=O)NCc3ccc4c(c3)OCO4)CC2)cc2sccc21,89,77.5% (inactive),89% (inactive),96.7% (inactive),89.6% (inactive),4.37% (inactive),85.3,89.6,-2.93% (inactive),1.64% (inactive)
Cn1c(C(=O)N2CCCC(C(=O)NCCCc3ccccc3)C2)cc2sccc21 (stereo not given),98,83.5% (inactive),98% (inactive),80.9% (inactive),82.3% (inactive),-16.3% (inactive),98.7,82.3,-1.28% (inactive),-1.17% (inactive)
CSc1nc(C)c(C(=O)Nc2ccccc2)c(C)c1C#N,100,76% (inactive),100% (inactive),91.7% (inactive),94.2% (inactive),6.57% (inactive),87.6,94.2,-5.87% (inactive),-3.39% (inactive)
CN(Cc1ccccc1)c1nc2c(c(=O)[nH]c(=O)n2C)n1Cc1ccccc1Cl,114,87.5% (inactive),114% (inactive),82.2% (inactive),85.4% (inactive),4.96% (inactive),80.4,85.4,-5.2% (inactive),8.36% (inactive)
Cc1cc(NC(=O)Cc2cn3ccsc3n2)n(-c2ccccc2)n1,91,103% (inactive),91% (inactive),91.8% (inactive),94.9% (inactive),5.08% (inactive),89.9,94.9,-0.64% (inactive),0.33% (inactive)
CCN(CC)S(=O)(=O)c1ccc(NC2CCCc3ccccc32)nc1 (stereo not given),71.5,77% (inactive),71.5% (inactive),88.6% (inactive),86% (inactive),0.97% (inactive),85.1,86,-4.46% (inactive),-3.17% (inactive)
CCOc1ccc2nc(SCc3ccc(C(=O)OC)o3)[nH]c2c1,77,87.5% (inactive),77% (inactive),89.5% (inactive),109% (inactive),12.7% (inactive),96.4,109,-0.4% (inactive),-2.42% (inactive)

SMILES,viability [1] [%],Her2 level [2],viability [3],viability [4],viability [5],differential viability (reversal) ([6]; H69AR cells + 2 uM doxorubicin),"viability [6, 9] [%]","viability [6, 10] [%]",inhibition [7],inhibition [8]
CCOc1ccc(C(=O)N2CCN(C(=O)c3ccco3)CC2)cc1OCC,110,85% (inactive),110% (inactive),85.8% (inactive),94.3% (inactive),0.255% (inactive),94,94.3,-3.47% (inactive),-0.79% (inactive)
CCCNS(=O)(=O)c1ccc(C(=O)NCC2CCCO2)cc1 (stereo not given),96.5,74.5% (inactive),96.5% (inactive),106% (inactive),95.1% (inactive),-1.32% (inactive),96.4,95.1,-3.56% (inactive),0.16% (inactive)
Cc1ccc(-c2nc3ccccc3[nH]2)s1,74,95.5% (inactive),74% (inactive),59.8% (inactive),58.8% (inactive),4.25% (inactive),54.5,58.8,0.77% (inactive),-9% (inactive)
CCCn1c2ccccc2c2nnc(SCC(=O)Nc3ncccn3)nc21,105,75.5% (inactive),105% (inactive),93.4% (inactive),87.6% (inactive),10.3% (inactive),77.4,87.6,-0.53% (inactive),-2.36% (inactive)
Cc1cccc(N2C(=O)CC(N3CCN(C(=O)c4ccccc4)CC3)C2=O)c1 (stereo not given),114,104% (inactive),114% (inactive),90.8% (inactive),96.3% (inactive),12.7% (inactive),83.6,96.3,-5.32% (inactive),2.13% (inactive)
Cn1nc(C(=O)Nc2cccc(C(F)(F)F)c2)ccc1=O,95.5,92% (inactive),95.5% (inactive),107% (inactive),91.5% (inactive),6.87% (inactive),84.7,91.5,-3.29% (inactive),1.45% (inactive)
O=C1CCc2cc(S(=O)(=O)N3CCC(C(=O)Nc4nccs4)CC3)ccc2N1,98,105% (inactive),98% (inactive),110% (inactive),85.3% (inactive),4.98% (inactive),80.3,85.3,-1.67% (inactive),-1.17% (inactive)
CCOC(=O)C1=C(O)CCn2c1nc1ccccc12,122,116% (inactive),122% (inactive),101% (inactive),101% (inactive),17.7% (inactive),83.6,101,-8.9% (inactive),0% (inactive)
CN(C)S(=O)(=O)c1ccc(/C(O)=C2/C(=O)C(=O)N(CCN3CCCCC3)C2c2cccnc2)cc1 (stereo not given),87,166% (inactive),87% (inactive),92.1% (inactive),87.3% (inactive),-3.39% (inactive),90.7,87.3,6.54% (inactive),11.3% (inactive)
COc1ccc(-c2nnc(SCC(=O)Nc3ccc(Cl)cc3)n2C)cc1,82.5,104% (inactive),82.5% (inactive),92.8% (inactive),90.2% (inactive),8% (inactive),82.2,90.2,-0.93% (inactive),-9.21% (inactive)
O=C1CN(C(=O)COC(=O)c2ccccc2NC(=O)c2ccco2)c2ccccc2N1,94,106% (inactive),94% (inactive),97.3% (inactive),83.6% (inactive),-14.1% (inactive),97.6,83.6,-5.95% (inactive),-0.49% (inactive)
COc1ccc(-n2c(Cc3cccn3C)nnc2SCC(=O)Nc2cccc(OC)c2)cc1,106,97.5% (inactive),106% (inactive),80.9% (inactive),98% (inactive),0.895% (inactive),97.1,98,1.79% (inactive),0% (inactive)
O=C(CCC(=O)OCCCC(F)(F)C(F)(F)F)NC1CCCCC1,123,112% (inactive),123% (inactive),112% (inactive),95.3% (inactive),3.4% (inactive),91.9,95.3,-5.47% (inactive),-3.23% (inactive)
O=C(CN(CCc1ccccc1)C(=O)CNS(=O)(=O)c1ccccc1)NCC1CCCO1 (stereo not given),91,87.5% (inactive),91% (inactive),86.9% (inactive),102% (inactive),5.36% (inactive),96.2,102,-0.81% (inactive),-2.13% (inactive)
C=CCn1c(-c2ccc(OC)cc2)nc2ccccc21,118,99.5% (inactive),118% (inactive),110% (inactive),95.5% (inactive),4.69% (inactive),90.8,95.5,-4.27% (inactive),3.71% (inactive)
